Test results taken from ChEMBL document CHEMBL1126044, “Affinity of human growth hormone-releasing factor (1-29)NH2 analogues for GRF binding sites in rat adenopituitary” (J Med Chem, 1992).
Square brackets hold non-standard residues; d marks the D form. Peptide text beside a SMILES is read from it. Aoc = NCCCCCCCC(=O)O

Key:
[1] = molecular target: T1, Growth hormone-releasing hormone receptor (Rattus norvegicus, UniProt Q02644); assay: Compound was tested to Inhibit [125I]-Growth hormone-releasing factor in rat adenopituitary homogenates
T1 sequence (Q02644 whole entry): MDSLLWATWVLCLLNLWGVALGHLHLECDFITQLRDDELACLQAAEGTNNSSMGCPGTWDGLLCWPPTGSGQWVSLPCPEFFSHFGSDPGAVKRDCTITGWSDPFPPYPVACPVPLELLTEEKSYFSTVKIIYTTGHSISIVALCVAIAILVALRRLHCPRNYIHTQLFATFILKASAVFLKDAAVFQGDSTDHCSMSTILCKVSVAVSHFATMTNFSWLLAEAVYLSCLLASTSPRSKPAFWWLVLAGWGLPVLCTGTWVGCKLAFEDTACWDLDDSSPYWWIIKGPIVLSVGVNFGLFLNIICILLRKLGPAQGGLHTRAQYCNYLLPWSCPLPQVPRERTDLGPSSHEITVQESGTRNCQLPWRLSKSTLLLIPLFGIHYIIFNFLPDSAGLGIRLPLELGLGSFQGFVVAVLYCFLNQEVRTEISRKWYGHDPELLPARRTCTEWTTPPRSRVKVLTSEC
Method in brief: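 Anterior pituitaries from 2-month-old male Sprague-Dawley rats homogenized in ice-cold 50 mM Tris-HCl pH 7.4 with 5 mM MgCl2, 5 mM EDTA. Homogenate (70–75 µg protein) incubated with 35–50 pM [125I-Tyr10]hGRF(1-44)NH2 and peptide at 0–1000 nM in Tris-HCl buffer pH 7.4 with 5 mM EDTA, 5 mM MgCl2, 0.42% BSA, 60 min at 23 °C. Nonspecific binding defined with 2.4 µM rGRF(1-29)NH2. Bound fraction separated by centrifugation and gamma-counted. IC50 fitted with LIGAND. Mean ± SEM of three experiments, each in duplicate or triplicate.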

[2] = molecular target: T2, Growth hormone-releasing hormone receptor (Rattus norvegicus) (UniProt Q02644); assay: Relative affinity compared to hGRF(1-29)NH2; format: functional
T2 sequence (whole entry): T1 sequence (Q02644 whole entry)
Method in brief: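 Radioligand competition in rat anterior pituitary homogenate using [125I-Tyr10]hGRF(1-44)NH2 at 35–50 pM and peptides at 0–1000 nM, 60 min at 23 °C. Relative affinity is the binding IC50 expressed as a percentage relative to hGRF(1-29)NH2.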

Compound	IC50 [1]	Activity [2]
H-YADAIFTNSYRKVLGQLSARLLQDIMSR-NH2	> 1000 nM	
H-YADAIFTNSYRKVLGQLSALLQDIMSR-NH2	> 1000 nM	
H-ADAIFTNSYRKVLAQLSARKLLQDIMSR-NH2 [listing 1 of 2 here]		1.5%
CC[C@H](C)[C@H](NC(=O)[C@H](C)NC(=O)[C@H](CC(=O)O)NC(=O)[C@H](C)NC(=O)[C@@H](N)Cc1ccc(O)cc1)C(=O)N[C@@H](Cc1ccccc1)C(=O)N[C@H](C(=O)N[C@@H](CC(N)=O)C(=O)N[C@@H](CO)C(=O)N[C@@H](Cc1ccc(O)cc1)C(=O)N[C@@H](CCCNC(=N)N)C(=O)N[C@@H](CCCCN)C(=O)N[C@H](C(=O)N[C@@H](CC(C)C)C(=O)NCC(=O)N[C@@H](CCC(N)=O)C(=O)N[C@@H](CC(C)C)C(=O)N[C@@H](CO)C(=O)NCCCCCCCC(=O)N[C@@H](CC(C)C)C(=O)N[C@@H](CC(C)C)C(=O)N[C@@H](CCC(N)=O)C(=O)N[C@@H](CC(=O)O)C(=O)N[C@H](C(=O)N[C@@H](CCSC)C(=O)N[C@@H](CO)C(=O)N[C@@H](CCCNC(=N)N)C(N)=O)[C@@H](C)CC)C(C)C)[C@@H](C)O (H-YADAIFTNSYRKVLGQLS[Aoc]LLQDIMSR-NH2)	> 1000 nM	
CC[C@H](C)[C@H](NC(=O)[C@H](C)NC(=O)[C@H](CC(=O)O)NC(=O)[C@H](C)NC(=O)[C@@H](N)Cc1ccc(O)cc1)C(=O)N[C@@H](Cc1ccccc1)C(=O)N[C@H](C(=O)N[C@@H](CC(N)=O)C(=O)N[C@@H](CO)C(=O)N[C@@H](Cc1ccc(O)cc1)C(=O)N[C@@H](CCCN=C(N)N)C(=O)N[C@@H](CCCCN)C(=O)NCCCCCCCC(=O)N[C@@H](CCC(N)=O)C(=O)N[C@@H](CC(C)C)C(=O)N[C@@H](CO)C(=O)N[C@@H](C)C(=O)N[C@@H](CCCN=C(N)N)C(=O)N[C@@H](CCCCN)C(=O)N[C@@H](CC(C)C)C(=O)N[C@@H](CC(C)C)C(=O)N[C@@H](CCC(N)=O)C(=O)N[C@@H](CC(=O)O)C(=O)N[C@H](C(=O)N[C@@H](CCSC)C(=O)N[C@@H](CO)C(=O)N[C@@H](CCCN=C(N)N)C(N)=O)[C@@H](C)CC)[C@@H](C)O (H-YADAIFTNSYRK[Aoc]QLSARKLLQDIMSR-NH2)	> 1000 nM	
CC[C@H](C)[C@H](NC(=O)[C@H](C)NC(=O)[C@H](CC(=O)O)NC(=O)[C@H](C)NC(=O)[C@@H](N)Cc1ccc(O)cc1)C(=O)N[C@@H](Cc1ccccc1)C(=O)N[C@H](C(=O)N[C@@H](CC(N)=O)C(=O)N[C@@H](CO)C(=O)N[C@@H](Cc1ccc(O)cc1)C(=O)N[C@@H](CCCNC(=N)N)C(=O)N[C@@H](CCCCN)C(=O)N[C@H](C(=O)N[C@@H](CC(C)C)C(=O)NCC(=O)NCCCCCCCC(=O)N[C@@H](C)C(=O)N[C@@H](CCCNC(=N)N)C(=O)N[C@@H](CCCCN)C(=O)N[C@@H](CC(C)C)C(=O)N[C@@H](CC(C)C)C(=O)N[C@@H](CCC(N)=O)C(=O)N[C@@H](CC(=O)O)C(=O)N[C@H](C(=O)N[C@@H](CCSC)C(=O)N[C@@H](CO)C(=O)N[C@@H](CCCNC(=N)N)C(N)=O)[C@@H](C)CC)C(C)C)[C@@H](C)O (H-YADAIFTNSYRKVLG[Aoc]ARKLLQDIMSR-NH2)	> 1000 nM	
H-YADAIFTNSYRKVLGQLSARKLLQDIR-NH2	120 nM	
H-ADAIFTNSYRKVLAQLSARKLLQDIMSR-NH2 [listing 2 of 2 here]	377 nM	
H-YADAIFTSYRKVLGQLSARKLLQDIMSR-NH2	95 nM	

Further compounds by falling IC50 [1], results first:

IC50 [1]	Activity [2]	Compound
45.2 nM		H-YADAIFTNSYRKVLGQLSARKLLDIMSR-NH2
44.2 nM		H-ADAIFTSSYRRILGQLYARKLLHEIMNR-NH2
17.6 nM		CC[C@H](C)[C@H](NC(=O)[C@H](C)NC(=O)[C@H](CC(=O)O)NC(=O)[C@H](C)NC(=O)[C@H](Cc1ccc(O)cc1)NC(C)=O)C(=O)N[C@@H](Cc1ccccc1)C(=O)N[C@H](C(=O)N[C@@H](CC(N)=O)C(=O)N[C@@H](CO)C(=O)N[C@@H](Cc1ccc(O)cc1)C(=O)N[C@@H](CCCNC(=N)N)C(=O)N[C@@H](CCCCN)C(=O)N[C@H](C(=O)N[C@@H](CC(C)C)C(=O)NCC(=O)N[C@@H](CCC(N)=O)C(=O)N[C@@H](CC(C)C)C(=O)N[C@@H](CO)C(=O)N[C@@H](C)C(=O)N[C@@H](CCCNC(=N)N)C(=O)N[C@@H](CCCCN)C(=O)N[C@@H](CC(C)C)C(=O)N[C@@H](CC(C)C)C(=O)N[C@@H](CCC(N)=O)C(=O)N[C@@H](CC(=O)O)C(=O)N[C@H](C(=O)N[C@@H](CCSC)C(=O)N[C@@H](CO)C(=O)N[C@@H](CCCNC(=N)N)C(N)=O)[C@@H](C)CC)C(C)C)[C@@H](C)O
16.9 nM		H-YADAIFTNSYRKVLGQLSARKLLQIMSR-NH2
13.7 nM		CC[C@H](C)[C@H](NC(=O)[C@H](C)NC(=O)[C@H](CC(=O)O)NC(=O)[C@H](C)NC(=O)[C@H](Cc1ccc(O)cc1)NC(=O)CCCN)C(=O)N[C@@H](Cc1ccccc1)C(=O)N[C@H](C(=O)N[C@@H](CC(N)=O)C(=O)N[C@@H](CO)C(=O)N[C@@H](Cc1ccc(O)cc1)C(=O)N[C@@H](CCCNC(=N)N)C(=O)N[C@@H](CCCCN)C(=O)N[C@H](C(=O)N[C@@H](CC(C)C)C(=O)NCC(=O)N[C@@H](CCC(N)=O)C(=O)N[C@@H](CC(C)C)C(=O)N[C@@H](CO)C(=O)N[C@@H](C)C(=O)N[C@@H](CCCNC(=N)N)C(=O)N[C@@H](CCCCN)C(=O)N[C@@H](CC(C)C)C(=O)N[C@@H](CC(C)C)C(=O)N[C@@H](CCC(N)=O)C(=O)N[C@@H](CC(=O)O)C(=O)N[C@H](C(=O)N[C@@H](CCSC)C(=O)N[C@@H](CO)C(=O)N[C@@H](CCCNC(=N)N)C(N)=O)[C@@H](C)CC)C(C)C)[C@@H](C)O
9.5 nM		H-YADAIFTNSYRKVLGQLSARKLLQDISR-NH2
7.2 nM		H-YADAIFTNSYRKVLGQLSARKLLQDIMR-NH2
6.6 nM		CC[C@H](C)[C@H](NC(=O)[C@H](C)NC(=O)[C@H](CC(=O)O)NC(=O)[C@H](C)NC(=O)[C@H](Cc1ccc(O)cc1)NC(=O)CCCCCN)C(=O)N[C@@H](Cc1ccccc1)C(=O)N[C@H](C(=O)N[C@@H](CC(N)=O)C(=O)N[C@@H](CO)C(=O)N[C@@H](Cc1ccc(O)cc1)C(=O)N[C@@H](CCCNC(=N)N)C(=O)N[C@@H](CCCCN)C(=O)N[C@H](C(=O)N[C@@H](CC(C)C)C(=O)NCC(=O)N[C@@H](CCC(N)=O)C(=O)N[C@@H](CC(C)C)C(=O)N[C@@H](CO)C(=O)N[C@@H](C)C(=O)N[C@@H](CCCNC(=N)N)C(=O)N[C@@H](CCCCN)C(=O)N[C@@H](CC(C)C)C(=O)N[C@@H](CC(C)C)C(=O)N[C@@H](CCC(N)=O)C(=O)N[C@@H](CC(=O)O)C(=O)N[C@H](C(=O)N[C@@H](CCSC)C(=O)N[C@@H](CO)C(=O)N[C@@H](CCCNC(=N)N)C(N)=O)[C@@H](C)CC)C(C)C)[C@@H](C)O
5.6 nM		CC[C@H](C)[C@H](NC(=O)[C@H](C)NC(=O)[C@H](CC(=O)O)NC(=O)[C@H](C)NC(=O)[C@@H](N)Cc1ccc(O)cc1)C(=O)N[C@@H](Cc1ccccc1)C(=O)N[C@H](C(=O)N[C@@H](CC(N)=O)C(=O)N[C@@H](CO)C(=O)N[C@@H](Cc1ccc(O)cc1)C(=O)N[C@@H](CCCNC(=N)N)C(=O)N[C@@H](CCCCN)C(=O)N[C@H](C(=O)N[C@@H](CC(C)C)C(=O)NCC(=O)N[C@@H](CCC(N)=O)C(=O)N[C@@H](CC(C)C)C(=O)N[C@@H](CO)C(=O)N[C@@H](C)C(=O)N[C@@H](CCCNC(=N)N)C(=O)N[C@@H](CCCCN)C(=O)N[C@@H](CC(C)C)C(=O)N[C@@H](CC(C)C)C(=O)N[C@@H](CCC(N)=O)C(=O)N[C@@H](CC(=O)O)C(=O)N[C@H](C(=O)N[C@@H](CCSC)C(=O)N[C@@H](CO)C(=O)N[C@@H](CCCNC(=N)N)C(N)=O)[C@@H](C)CC)C(C)C)[C@@H](C)O
